Measured values from ChEMBL document CHEMBL4184197 (Bioorg Med Chem, 2018).

Columns and labels:
L-type calcium channel = L-type calcium channel (Homo sapiens, UniProt O60840+Q01668+Q13698+Q13936); experiment: Binding affinity to L-type calcium channel (unknown origin) at 10 uM relative to control; assay type: protein assay; settings: read-out: Activity
[1] = target: Voltage-gated inwardly rectifying potassium channel KCNH2 (Homo sapiens, UniProt Q12809); experiment: Displacement of [3H]-astemizole from human ERG up to 10 uM
In short: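 hERG channel binding assay run by a contract lab; compound tested up to 10 μM.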

Salmonella typhimurium = experiment: Mutagenicity in Salmonella typhimurium TA1535 in absence of rat liver S9 fraction by Ames test; assay type: toxicity, organism-based; settings: salmonella enterica subsp. enterica serovar typhimurium
CHO-K1 = experiment: Genotoxicity in CHOK1 cells in absence of rat liver S9 fraction by fluorescence imaging based micronucleus assay; assay type: toxicity, cell-based, Cricetulus griseus; settings: chinese hamster
[2] = target: Adrenergic receptor alpha-1 (Rattus norvegicus) (UniProt P15823+P23944+P43140); experiment: Binding affinity to rat alpha1 receptor at 10 uM after 60 mins by scintillation counting analysis relative to control; assay type: protein assay
[3] = target: Type-1 angiotensin II receptor (Homo sapiens) (UniProt P30556); experiment: Binding affinity to recombinant human AT1 receptor at 10 uM after 120 mins by scintillation counting analysis relative to control
Homo sapiens [4] = organism: Homo sapiens; experiment: Binding affinity to central-type benzodiazepine receptor (unknown origin) at 10 uM relative to control
[5] = target: D(2) dopamine receptor (Homo sapiens) (UniProt P14416); experiment: Binding affinity to recombinant human dopamine receptor D2S at 10 uM after 60 mins by scintillation counting analysis relative to control
[6] = target: Endothelin-1 receptor (Homo sapiens) (UniProt P25101); experiment: Binding affinity to recombinant human ETA receptor at 10 uM after 120 mins by scintillation counting analysis relative to control
Rattus norvegicus [7] = organism: Rattus norvegicus; experiment: Binding affinity to rat GABA receptor at 10 uM after 30 mins by scintillation counting analysis relative to control
[8] = target: Platelet-derived growth factor receptor (Mus musculus) (UniProt P05622+P26618); experiment: Binding affinity to mouse PDGFR at 10 uM after 180 mins by scintillation counting analysis relative to control; assay type: protein-complex assay
[9] = target: Tumor necrosis factor receptor superfamily member 1A (Homo sapiens) (UniProt P19438); experiment: Binding affinity to recombinant human TNFalpha receptor at 10 uM after 120 mins by scintillation counting analysis relative to control
[10] = target: Histamine H1 receptor (Homo sapiens) (UniProt P35367); experiment: Binding affinity to recombinant human histamine H1 receptor at 10 uM after 60 mins by scintillation counting analysis relative to control
[11] = target: Melatonin receptor type 1A (Homo sapiens) (UniProt P48039); experiment: Binding affinity to recombinant human MT1 receptor at 10 uM after 240 mins by scintillation counting analysis relative to control
[12] = target: Muscarinic acetylcholine receptor M3 (Homo sapiens) (UniProt P20309); experiment: Binding affinity to recombinant human muscarinic M3 receptor at 10 uM after 60 mins by scintillation counting analysis relative to control
[13] = target: Muscarinic acetylcholine receptor M4 (Homo sapiens) (UniProt P08173); experiment: Binding affinity to recombinant human muscarinic M4 receptor at 10 uM after 60 mins by scintillation counting analysis relative to control
[14] = target: Neuropeptide Y receptor type 1 (Homo sapiens) (UniProt P25929); experiment: Binding affinity to human Y1 receptor at 10 uM after 120 mins by scintillation counting analysis relative to control
[15] = target: Pituitary adenylate cyclase-activating polypeptide type I receptor (Homo sapiens) (UniProt P41586); experiment: Binding affinity to recombinant human PACAP receptor at 10 uM after 120 mins by scintillation counting analysis relative to control
Homo sapiens [16] = organism: Homo sapiens; experiment: Binding affinity to phencyclidine receptor (unknown origin) at 10 uM relative to control
[17] = target: 5-hydroxytryptamine receptor 2A (Homo sapiens) (UniProt P28223); experiment: Binding affinity to recombinant human 5-HT2A receptor at 10 uM after 60 mins by scintillation counting analysis relative to control
[18] = target: 5-hydroxytryptamine receptor 3A (Homo sapiens) (UniProt P46098); experiment: Binding affinity to recombinant human 5-HT3 receptor at 10 uM after 120 mins by scintillation counting analysis relative to control
[19] = target: Glucocorticoid receptor (Homo sapiens) (UniProt P04150); experiment: Binding affinity to human GR at 10 uM after 360 mins by scintillation counting analysis relative to control
[20] = target: Vasoactive intestinal polypeptide receptor 1 (Homo sapiens) (UniProt P32241); experiment: Binding affinity to recombinant human VPAC1 receptor at 10 uM after 60 mins by scintillation counting analysis relative to control
[21] = target: Vasopressin V1a receptor (Homo sapiens) (UniProt P37288); experiment: Binding affinity to recombinant human V1A receptor at 10 uM after 60 mins by scintillation counting analysis relative to control
Rattus norvegicus [22] = organism: Rattus norvegicus; experiment: Binding affinity to rat SKCa channel at 10 uM after 60 mins by scintillation counting analysis relative to control
[23] = target: Sodium-dependent dopamine transporter (Homo sapiens) (UniProt Q01959); experiment: Binding affinity to dopamine transporter (unknown origin) at 10 uM relative to control
Bos taurus = organism: Bos taurus; experiment: Binding affinity to bovine PDE6 at 10 uM after 60 mins by scintillation counting analysis relative to control
Homo sapiens [24] = organism: Homo sapiens; experiment: Binding affinity to elastase (unknown origin) at 10 uM relative to control
[25] = target: Matrix metalloproteinase-9 (Homo sapiens) (UniProt P14780); experiment: Binding affinity to human MMP9 at 10 uM after 90 mins by fluorescence assay relative to control
[26] = target: Disintegrin and metalloproteinase domain-containing protein 17 (Homo sapiens) (UniProt P78536); experiment: Binding affinity to recombinant human TACE at 10 uM after 5 mins by fluorescence assay relative to control
[27] = target: Tyrosine-protein phosphatase non-receptor type 1 (Homo sapiens) (UniProt P18031); experiment: Binding affinity to recombinant human phosphatase 1B at 10 uM after 30 mins by fluorescence assay relative to control
MAO-A = MAO-A (Homo sapiens, UniProt P21397); experiment: Binding affinity to human MAO-A at 10 uM after 20 mins by spectrophotometric analysis relative to control; settings: read-out: Activity
[28] = target: Centromere-associated protein E (Homo sapiens) (UniProt Q02224); experiment: Binding affinity to recombinant human CENPE at 10 uM after 30 mins by spectrophotometric analysis relative to control
[29] = target: Histone deacetylase 3 (Homo sapiens) (UniProt O15379); experiment: Binding affinity to recombinant human HDAC3 at 10 uM after 10 mins by fluorescence analysis relative to control
[30] = target: Prostaglandin G/H synthase 1 (Homo sapiens) (UniProt P23219); experiment: Binding affinity to recombinant human COX1 at 10 uM after 3 mins by fluorescence assay relative to control
[31] = target: Prostaglandin G/H synthase 2 (Homo sapiens) (UniProt P35354); experiment: Binding affinity to recombinant human COX2 at 10 uM after 5 mins by fluorescence assay relative to control

Pituitary adenylate cyclase-activating polypeptide type I receptor (Homo sapiens), sequence (P41586 21-468 limits assumed): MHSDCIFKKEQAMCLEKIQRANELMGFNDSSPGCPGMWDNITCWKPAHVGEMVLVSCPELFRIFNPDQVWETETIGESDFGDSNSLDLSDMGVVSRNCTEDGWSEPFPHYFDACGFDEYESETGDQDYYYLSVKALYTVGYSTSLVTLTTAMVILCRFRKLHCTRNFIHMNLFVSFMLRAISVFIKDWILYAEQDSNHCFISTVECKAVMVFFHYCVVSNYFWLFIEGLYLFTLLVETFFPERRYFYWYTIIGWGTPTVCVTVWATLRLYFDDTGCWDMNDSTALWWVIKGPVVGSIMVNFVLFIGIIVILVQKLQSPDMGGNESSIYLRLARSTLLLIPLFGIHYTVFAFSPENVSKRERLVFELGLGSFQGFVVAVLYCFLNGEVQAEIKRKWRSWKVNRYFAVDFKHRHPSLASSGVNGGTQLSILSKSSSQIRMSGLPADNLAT
Muscarinic acetylcholine receptor M3 (Homo sapiens), sequence (P20309 whole entry, looked up): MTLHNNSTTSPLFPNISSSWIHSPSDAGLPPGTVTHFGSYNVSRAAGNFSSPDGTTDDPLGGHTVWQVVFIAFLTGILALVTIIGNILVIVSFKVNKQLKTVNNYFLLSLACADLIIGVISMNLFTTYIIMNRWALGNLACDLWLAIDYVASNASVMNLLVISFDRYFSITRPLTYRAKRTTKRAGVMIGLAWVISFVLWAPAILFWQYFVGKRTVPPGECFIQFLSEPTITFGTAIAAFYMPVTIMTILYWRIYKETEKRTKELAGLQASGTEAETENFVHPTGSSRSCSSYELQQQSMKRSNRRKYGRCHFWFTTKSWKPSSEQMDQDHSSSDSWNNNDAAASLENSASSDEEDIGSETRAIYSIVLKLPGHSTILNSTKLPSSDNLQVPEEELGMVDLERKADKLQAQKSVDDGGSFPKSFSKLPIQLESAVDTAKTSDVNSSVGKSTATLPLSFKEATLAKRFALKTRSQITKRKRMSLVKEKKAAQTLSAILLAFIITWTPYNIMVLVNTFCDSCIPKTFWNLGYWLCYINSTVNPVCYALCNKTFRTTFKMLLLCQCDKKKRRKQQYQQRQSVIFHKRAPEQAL
Glucocorticoid receptor (Homo sapiens), sequence (P04150 whole entry): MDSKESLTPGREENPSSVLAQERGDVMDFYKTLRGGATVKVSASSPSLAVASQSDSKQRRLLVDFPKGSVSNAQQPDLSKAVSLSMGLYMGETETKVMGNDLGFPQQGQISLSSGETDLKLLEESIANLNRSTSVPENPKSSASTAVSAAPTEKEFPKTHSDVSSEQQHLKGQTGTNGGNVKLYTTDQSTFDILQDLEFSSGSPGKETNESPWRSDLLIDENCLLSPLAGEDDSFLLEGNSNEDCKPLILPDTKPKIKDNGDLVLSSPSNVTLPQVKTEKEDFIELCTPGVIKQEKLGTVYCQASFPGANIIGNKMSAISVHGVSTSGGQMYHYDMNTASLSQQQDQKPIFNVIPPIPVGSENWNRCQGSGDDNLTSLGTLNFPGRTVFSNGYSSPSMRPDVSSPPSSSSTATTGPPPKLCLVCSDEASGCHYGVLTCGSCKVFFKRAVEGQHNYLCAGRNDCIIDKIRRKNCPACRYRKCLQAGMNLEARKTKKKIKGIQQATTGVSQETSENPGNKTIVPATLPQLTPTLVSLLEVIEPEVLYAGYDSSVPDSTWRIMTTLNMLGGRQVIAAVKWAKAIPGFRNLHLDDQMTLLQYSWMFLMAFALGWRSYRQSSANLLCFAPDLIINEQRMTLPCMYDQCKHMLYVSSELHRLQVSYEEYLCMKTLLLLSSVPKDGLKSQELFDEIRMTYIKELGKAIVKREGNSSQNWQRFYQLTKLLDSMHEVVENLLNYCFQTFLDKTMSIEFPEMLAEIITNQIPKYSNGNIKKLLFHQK
Centromere-associated protein E (Homo sapiens), sequence (Q02224 whole entry): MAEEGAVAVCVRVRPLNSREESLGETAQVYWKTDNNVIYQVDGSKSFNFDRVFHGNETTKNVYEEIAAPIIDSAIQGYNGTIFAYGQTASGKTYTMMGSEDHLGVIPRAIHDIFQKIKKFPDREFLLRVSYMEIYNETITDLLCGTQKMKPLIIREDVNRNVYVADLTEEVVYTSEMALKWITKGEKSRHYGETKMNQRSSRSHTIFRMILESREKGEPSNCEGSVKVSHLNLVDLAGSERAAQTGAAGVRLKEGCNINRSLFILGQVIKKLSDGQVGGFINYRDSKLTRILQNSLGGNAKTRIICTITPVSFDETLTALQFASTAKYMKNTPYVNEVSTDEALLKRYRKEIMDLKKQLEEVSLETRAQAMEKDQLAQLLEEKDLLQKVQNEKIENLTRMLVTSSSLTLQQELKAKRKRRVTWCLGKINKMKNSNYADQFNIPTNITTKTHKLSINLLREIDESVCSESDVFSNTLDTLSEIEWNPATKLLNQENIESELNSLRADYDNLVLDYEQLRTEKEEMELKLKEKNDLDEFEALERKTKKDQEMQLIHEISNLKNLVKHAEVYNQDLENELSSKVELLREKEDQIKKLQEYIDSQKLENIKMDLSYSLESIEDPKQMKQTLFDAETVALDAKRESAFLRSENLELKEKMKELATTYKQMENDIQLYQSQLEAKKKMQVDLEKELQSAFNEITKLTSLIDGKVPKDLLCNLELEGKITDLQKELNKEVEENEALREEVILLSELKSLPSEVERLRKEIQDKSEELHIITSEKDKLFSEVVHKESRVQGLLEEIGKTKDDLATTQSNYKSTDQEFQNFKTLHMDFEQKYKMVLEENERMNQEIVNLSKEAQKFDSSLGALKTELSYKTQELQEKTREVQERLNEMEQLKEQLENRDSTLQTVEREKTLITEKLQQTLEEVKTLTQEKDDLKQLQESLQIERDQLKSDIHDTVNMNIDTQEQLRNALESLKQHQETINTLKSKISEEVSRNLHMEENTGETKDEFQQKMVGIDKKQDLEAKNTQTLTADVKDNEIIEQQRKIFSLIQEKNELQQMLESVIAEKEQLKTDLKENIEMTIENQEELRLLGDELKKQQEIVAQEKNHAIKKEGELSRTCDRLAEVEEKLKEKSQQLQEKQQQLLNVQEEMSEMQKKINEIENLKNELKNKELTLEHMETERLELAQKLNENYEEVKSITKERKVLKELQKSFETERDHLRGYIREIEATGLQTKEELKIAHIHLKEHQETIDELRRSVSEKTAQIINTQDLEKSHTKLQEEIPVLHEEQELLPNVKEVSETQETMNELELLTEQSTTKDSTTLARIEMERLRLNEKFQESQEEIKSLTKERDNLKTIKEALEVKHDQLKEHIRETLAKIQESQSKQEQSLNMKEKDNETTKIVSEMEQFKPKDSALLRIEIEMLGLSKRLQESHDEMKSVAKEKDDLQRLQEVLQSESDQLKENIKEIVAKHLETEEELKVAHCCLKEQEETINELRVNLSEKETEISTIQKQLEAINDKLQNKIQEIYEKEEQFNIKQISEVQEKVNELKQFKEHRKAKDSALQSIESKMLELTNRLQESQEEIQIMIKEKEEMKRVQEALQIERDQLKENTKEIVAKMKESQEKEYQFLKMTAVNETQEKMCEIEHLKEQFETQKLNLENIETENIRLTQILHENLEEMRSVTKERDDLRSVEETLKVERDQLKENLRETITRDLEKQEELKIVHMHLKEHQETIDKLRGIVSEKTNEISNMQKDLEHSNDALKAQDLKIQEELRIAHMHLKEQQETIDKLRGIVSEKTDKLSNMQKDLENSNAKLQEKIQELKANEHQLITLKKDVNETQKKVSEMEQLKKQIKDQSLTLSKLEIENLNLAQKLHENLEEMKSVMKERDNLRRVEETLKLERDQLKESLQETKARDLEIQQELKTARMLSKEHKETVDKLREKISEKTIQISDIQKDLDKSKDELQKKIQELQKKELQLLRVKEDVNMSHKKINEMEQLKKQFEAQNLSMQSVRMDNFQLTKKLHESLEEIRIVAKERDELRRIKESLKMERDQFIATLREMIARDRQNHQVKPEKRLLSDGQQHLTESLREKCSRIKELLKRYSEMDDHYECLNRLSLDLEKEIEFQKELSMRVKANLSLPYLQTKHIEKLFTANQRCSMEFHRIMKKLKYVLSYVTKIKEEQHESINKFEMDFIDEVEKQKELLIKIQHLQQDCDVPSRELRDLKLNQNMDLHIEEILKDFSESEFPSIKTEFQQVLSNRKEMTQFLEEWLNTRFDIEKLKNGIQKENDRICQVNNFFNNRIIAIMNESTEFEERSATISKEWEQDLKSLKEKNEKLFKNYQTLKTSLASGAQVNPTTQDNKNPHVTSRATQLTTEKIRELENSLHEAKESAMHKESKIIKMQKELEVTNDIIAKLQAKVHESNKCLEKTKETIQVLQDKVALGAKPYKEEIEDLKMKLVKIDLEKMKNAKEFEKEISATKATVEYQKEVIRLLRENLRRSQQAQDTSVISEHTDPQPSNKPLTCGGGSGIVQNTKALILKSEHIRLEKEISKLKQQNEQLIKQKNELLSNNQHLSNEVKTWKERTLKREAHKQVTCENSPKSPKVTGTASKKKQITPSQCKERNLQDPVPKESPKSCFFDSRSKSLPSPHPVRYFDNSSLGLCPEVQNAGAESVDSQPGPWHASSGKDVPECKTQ
MAO-A, sequence (P21397 whole entry): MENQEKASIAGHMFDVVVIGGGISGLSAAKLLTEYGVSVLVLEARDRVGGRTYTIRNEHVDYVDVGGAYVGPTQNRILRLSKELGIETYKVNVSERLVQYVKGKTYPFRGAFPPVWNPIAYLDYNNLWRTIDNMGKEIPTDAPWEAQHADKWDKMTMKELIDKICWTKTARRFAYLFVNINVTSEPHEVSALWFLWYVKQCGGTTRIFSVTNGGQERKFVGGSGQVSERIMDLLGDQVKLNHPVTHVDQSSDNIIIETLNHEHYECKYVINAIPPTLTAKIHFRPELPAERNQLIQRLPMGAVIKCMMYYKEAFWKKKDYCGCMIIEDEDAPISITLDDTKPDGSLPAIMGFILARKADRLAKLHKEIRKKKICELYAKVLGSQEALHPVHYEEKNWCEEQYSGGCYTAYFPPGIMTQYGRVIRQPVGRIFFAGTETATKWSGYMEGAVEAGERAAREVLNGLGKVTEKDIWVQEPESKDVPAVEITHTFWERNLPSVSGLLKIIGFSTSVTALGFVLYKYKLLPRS

CCOc1c(Cl)cc(C(=O)Nc2ccc(C(=O)O)c(C)c2)cc1OC(C)C
activity at 10 µM (L-type calcium channel): ≤ 25% | Activity [1]: Not Active | Activity (Salmonella typhimurium): Non-Toxic | Activity (CHO-K1): Non-Toxic | Activity [2]: < 25% | Activity [3]: < 25% | Activity (Homo sapiens [4]): < 25% | Activity [5]: < 25% | Activity [6]: < 25% | Activity (Rattus norvegicus [7]): < 25% | Activity [8]: < 25% | Activity [9]: < 25% | Activity [10]: < 25% | Activity [11]: < 25% | Activity [12]: < 25% | Activity [13]: < 25% | Activity [14]: < 25% | Activity [15]: < 25% | Activity (Homo sapiens [16]): < 25% | Activity [17]: < 25% | Activity [18]: < 25% | Activity [19]: < 25% | Activity [20]: < 25% | Activity [21]: < 25% | Activity (Rattus norvegicus [22]): < 25% | Activity [23]: < 25% | Activity (Bos taurus): < 25% | Activity (Homo sapiens [24]): < 25% | Activity [25]: < 25% | Activity [26]: < 25% | Activity [27]: < 25% | activity at 20 min, 10 µM (MAO-A): ≤ 25% | Activity [28]: < 25% | Activity [29]: < 25% | Activity [30]: < 25% | Activity [31]: < 25%
